Published values of several laboratories.
Each line is one published result; the experiments were not run side by side.
CSF1R autoinhibited: Macrophage colony-stimulating factor 1 receptor, autoinhibited (CSF1R, Homo sapiens, UniProt P07333)
CSF1R: Macrophage colony-stimulating factor 1 receptor (CSF1R, Homo sapiens, UniProt P07333)

Structure (SMILES)	target	test	conditions	remaining binding [%]
Cc1cnc(Nc2ccc(C(=O)N3CCC(N4CCCC4)CC3)cc2)nc1-c1cc2ccccc2s1	CSF1R autoinhibited	binding, competition with immobilised ligand	1 µM	45
O=C(NCC1CCOCC1)c1n[nH]cc1NC(=O)c1c(F)cccc1F	CSF1R autoinhibited	binding, competition with immobilised ligand	1 µM	62
CCN1CCN(Cc2ccc(C(=O)Nc3ccc(C)c(Oc4ccc5c(c4)CC(=O)N5)c3)cc2C(F)(F)F)CC1	CSF1R autoinhibited	binding, competition with immobilised ligand	1 µM	100
C[C@@H]1CCN(c2nccc(-c3cnn4ncccc34)n2)C1	CSF1R autoinhibited	binding	1 µM	78
C[C@@H](c1ccc(-n2cnc3c(N)ncnc32)cc1)N1CCc2nn(C)c(Cc3ccccc3)c2C1=O	CSF1R autoinhibited	binding, competition with immobilised ligand	0.1 µM	81
COc1cnc(Nc2cccc(S(N)(=O)=O)c2)nc1N1CCN(c2ccccc2)CC1	CSF1R autoinhibited	binding, competition with immobilised ligand	1 µM	99
CC(=O)C1=C(C)N(c2cccc(C(F)(F)F)c2)C(=O)N[C@@H]1c1ccc(C#N)nc1	CSF1R	cell-free assay, competition with immobilised ligand	1 µM	99.4
N[C@@H]1CCN(c2nccc(-c3cnn4ncccc34)n2)C1	CSF1R autoinhibited	binding	1 µM	100
CC(=O)Nc1c(C(C)=O)c(=O)n(C)c2nc(-c3ccc(Cl)cc3Cl)c(-c3ccc(Cl)cc3)cc12	CSF1R	cell-free assay, competition with immobilised ligand	1 µM	100
COc1ccnn2ncc(-c3ccnc(N(C)C)n3)c12	CSF1R	binding	1 µM	100
COc1cccc(CNC(=O)c2nc3scc(COCc4ccc(C(=O)O)cc4)c3c(=O)[nH]2)c1	CSF1R autoinhibited	cell-free assay, competition with immobilised ligand	1 µM	100
CNC(=O)[C@@H]1CC[C@@H](n2c(-c3ccc4cnccc4c3)nc3ccc(C(=O)NCc4cccc(C(N)=O)c4)cc32)C1	CSF1R autoinhibited	binding, competition with immobilised ligand	1 µM	80
c1cnn2ncc(-c3ccnc(N4CCC45COC5)n3)c2c1	CSF1R autoinhibited	binding	1 µM	64
CNC(=O)Nc1ccc2c(c1)[C@@]1(CC2)OC(=O)N(CC(=O)N(Cc2ccc(F)cc2)[C@@H](C)C(F)(F)F)C1=O	CSF1R autoinhibited	cell-free assay, competition with immobilised ligand	1 µM	100
CN(CCCC(F)(F)F)c1nccc(-c2cnn3ncccc23)n1	CSF1R	binding	1 µM	93
CCCCN(CCCC)C(=O)CN1C[C@@H](c2cc(OC)c3c(c2)OCO3)[C@H](C(=O)O)[C@H]1CC(C)(C)CCC	CSF1R autoinhibited	cell-free assay, competition with immobilised ligand	1 µM	100
Cc1nc(NC(=O)N2CCC[C@H]2C(N)=O)sc1-c1ccnc(C(C)(C)C(F)(F)F)c1	CSF1R	binding, competition with immobilised ligand	10 µM	68
O=C(Nc1ccc(Oc2ccc(F)cc2)cc1)N1CCc2ncccc2[C@H]1c1ccc(F)cc1	CSF1R autoinhibited	cell-free assay, competition with immobilised ligand	1 µM	95
O=C(c1ccc(Nc2ncc(Cl)c(-c3cc4ccccc4s3)n2)cc1)N1CCC(N2CCCC2)CC1	CSF1R autoinhibited	binding, competition with immobilised ligand	1 µM	56
